Screens: PubChem BioAssay, The Scripps Research Institute Molecular Screening Center
Tn6 DDE FP: DD(E)-Tn6 binding inhibition, primary FP screen; 0.21% of 370,000 active; inhibition, % at 8.3 µM; Fibrin DD(E) TRITC-Tn6 fluorescence polarization displacement; P02675;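 active means inhibition above a per-campaign cutoff: mean of compounds within control limits plus 3 SD, cut at about 15% in these data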
DDE Tn7 FP inh: inhibitors of Tn7 peptide binding to human fibrin DD(E) | P02675 | FP displacement of FITC-Tn7 peptide from fibrin DD(E); 0% = median of compound wells per plate | inhibition, % at 8.3 µM | 0.13% of 370,000 active;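 active means inhibition above the mean of compounds falling within the control limits plus 3 SD of them, cut at about 14% in these data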
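Measure: % inhibition scaled between sample-field median and high-control FP; Test system: human fibrin DD(E); Quantity: 2 µM final DD(E) protein; Doses: one dose, 8.3 µM nominal; Schedule: compound with protein 10 min, then 3 h after probe, room temperature; Detection: fluorescence polarization; Medium: Tris buffer with calcium and detergent, pH 7.8.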
TCR-CD3 inh: inhibitors of human TCR-CD3 interaction; inhibition, % at 9.4 µM; AID 651800; 0.37% of 360,000 active; TAMRA-labeled TCR probe fluorescence, biochemical;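 further: recombinant mutant TCR 2C K166C tagged with TAMRA read by polarization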
ABHD4 inh: ABHD4 (mouse) inhibition, primary FP screen; Q8VD66; purified mABHD4, FP-Rh probe fluorescence polarization; inhibition, % at 8.92 µM; 0.54% of 370,000 active;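 active means inhibition exceeding the mean over every tested compound plus 3 SD, cut at about 30% in these data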
Target sequence (Q8VD66 whole entry, looked up): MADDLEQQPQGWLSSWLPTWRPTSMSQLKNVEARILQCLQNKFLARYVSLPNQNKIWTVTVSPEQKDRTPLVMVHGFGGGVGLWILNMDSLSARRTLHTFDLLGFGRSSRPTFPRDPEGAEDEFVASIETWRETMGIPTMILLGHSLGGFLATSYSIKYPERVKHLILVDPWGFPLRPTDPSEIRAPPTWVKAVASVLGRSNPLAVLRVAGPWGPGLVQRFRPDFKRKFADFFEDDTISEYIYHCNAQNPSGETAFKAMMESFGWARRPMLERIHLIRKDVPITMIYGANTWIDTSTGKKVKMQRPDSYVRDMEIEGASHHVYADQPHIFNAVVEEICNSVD
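Assay system: Wild-type mouse ABHD4 protein | Medium: HEPES pH 7.0 buffer, 150 mM NaCl, 0.01% Pluronic F-127 | Incubation: Enzyme–compound pre-incubation 45 min, then probe 60 min, both 25 °C | Technique: Fluorescence polarization with parallel and perpendicular emission, 525/598 nm | Evaluation: % inhibition of FP-Rh probe binding versus controls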
HTRA1 inhibitor: blocks human HTRA1 serine peptidase | 0.5% of 340,000 active | inhibition, % at 5.96 µM | recombinant HTRA1, FP-rhodamine activity-based probe, fluorescence polarization; in the data active means inhibition above about 36%
BSA probe FL: counter-screen for TCR-CD3 interaction inhibitors: BSA probe; inhibition, % at 9.4 µM; 10% of 1,200 active; TAMRA-labeled BSA probe fluorescence counterscreen; shares compounds with TCR-CD3 inh; AID 652035; in the data active means inhibition above about 23%
TCR-CD3 inh conf: TCR-CD3 interaction inhibition, confirmation. inhibition, % at 9.4 µM. 48% of 1,200 active. shares compounds with TCR-CD3 inh. TAMRA-labeled TCR probe fluorescence binding assay
Large screens that a line does not name were inactive (follow-up assays come after a bar, where shown). Only some compounds are listed: those with a hit (about 1.3% of all), similar ones and a draw of the others. Unless noted, no stated cut-off is given here; in the data, active means inhibition above about 19%; inactive means the rest.

Oc1ccc(Br)cc1/C=N/n1c(COc2ccccc2)n[nH]c1=S	TCR-CD3 inh 20 | BSA probe FL inactive | TCR-CD3 inh conf inactive
Clc1ccccc1Cn1c(/C=C/c2ccco2)nc2ccccc21	none
NNC(=O)c1nc[nH]c1C(=O)Nc1ccccn1	TCR-CD3 inh 38 | BSA probe FL inactive | TCR-CD3 inh conf 25
O=C1C(=Cc2ccco2)CCCC1=Cc1ccco1	none
O=C(N/N=C/c1cc(Br)ccc1O)c1cccc(N2CCCC2=O)c1	TCR-CD3 inh 30 | BSA probe FL inactive | TCR-CD3 inh conf 26
COc1ccc(-c2nn(-c3ccccc3)cc2/C=N/NC(=O)c2cccc(S(=O)(=O)Nc3ccccc3Cl)c2)cc1	TCR-CD3 inh 20 | BSA probe FL inactive | TCR-CD3 inh conf 22
O=C(Nc1nnc([C@H]2C[C@H](O)[C@@H](CO)O2)s1)Nc1ccccc1Oc1ccccc1	none (no result: HTRA1 inhibitor)
O=C(Cc1cccc2ccccc12)N/N=C/C=C/c1cccc([N+](=O)[O-])c1	none
COc1cccc2c(SCC(=O)N/N=C/c3ccc(O)c(O)c3)cc(C)nc12	TCR-CD3 inh 45 (no result: HTRA1 inhibitor) | BSA probe FL inactive | TCR-CD3 inh conf 79
CCOC(=O)c1cc(S(=O)(=O)NC2CCCCC2)cn1C	TCR-CD3 inh 30 | BSA probe FL inactive | TCR-CD3 inh conf inactive
CC1(c2nnnn2C2CCCCC2)CCC(=O)N1Cc1ccc2c(c1)OCO2 (stereo unspecified)	none (no result: HTRA1 inhibitor)
O=C(Nc1ccc(F)c(Cl)c1)C1Cc2c(-c3ccc4c(c3)OCO4)ccnc2O1 (stereo unspecified)	TCR-CD3 inh 29 (no result: HTRA1 inhibitor) | BSA probe FL inactive | TCR-CD3 inh conf inactive
O=C(Oc1ccc(Cl)c2cccnc12)N1CCOCC1	none
O=C(NC(C(=O)N/N=C/c1cc([N+](=O)[O-])ccc1O)c1n[nH]c(=O)c2ccccc12)c1ccccc1 (stereo unspecified)	TCR-CD3 inh 29 | BSA probe FL inactive | TCR-CD3 inh conf 38
O=C(CN1C(=O)c2ccccc2S1(=O)=O)NC1CCCC1	TCR-CD3 inh 22 | BSA probe FL inactive | TCR-CD3 inh conf inactive
COc1ccc(Cn2nnnc2C(c2ccc(C)cc2)N2CCN(C3CCCC3)CC2)cc1 (stereo unspecified)	none
Cc1ccc2nc(C)cc(SCC(=O)N/N=C/c3ccco3)c2c1	TCR-CD3 inh 19 | BSA probe FL inactive | TCR-CD3 inh conf inactive
Cc1c(O)cc2c(c1O)C(=O)CC(c1ccc(O)cc1)O2 (stereo unspecified)	TCR-CD3 inh 34 | BSA probe FL inactive | TCR-CD3 inh conf 22
O=C(N/N=C/c1cc([N+](=O)[O-])ccc1O)c1c[nH]c2ccccc12	TCR-CD3 inh 21 | BSA probe FL inactive | TCR-CD3 inh conf inactive
Cc1ccc(C(=O)OCC(=O)Nc2ccc(C(N)=O)cc2)s1	TCR-CD3 inh active | BSA probe FL inactive | TCR-CD3 inh conf inactive
O=C(O)c1cccc(-n2cccc2/C=C2/NC(=O)N(c3ccc(Cl)cc3)C2=O)c1	TCR-CD3 inh 36 | BSA probe FL inactive | TCR-CD3 inh conf 31
COc1cc([C@@H]2OC[C@@H]3[C@H]2CO[C@@H]3c2ccc3c(c2)OCO3)ccc1O	none
CC1=C(C)C(=O)N(CCC(=O)O)C1=O	none
COc1ccccc1N(C)S(=O)(=O)c1ccc(C(=O)OCC(=O)c2c[nH]c3ccccc23)cc1	TCR-CD3 inh 20 | BSA probe FL inactive | TCR-CD3 inh conf inactive
CN(C)c1ccc(N2C(=O)CC(Nc3ccc(N4CCOCC4)cc3)C2=O)cc1 (stereo unspecified)	none
CC(C(=O)N1CCCCC1)n1sc2ccccc2c1=O (stereo unspecified)	TCR-CD3 inh 31 | BSA probe FL inactive | TCR-CD3 inh conf inactive
CCOC(=O)c1c(C)[nH]c(C(=O)N/N=C/c2cc([N+](=O)[O-])ccc2O)c1C	TCR-CD3 inh 21 | BSA probe FL inactive | TCR-CD3 inh conf 41
